Bioassay records as filed in PubChem BioAssay.
Compounds with a hit are over-represented: about 8.4% of the library has one in this group of screens.
PostGolgi ctrl = growth inhibition of yeast control strain, primary screen, counter-screen for post-Golgi transport modulator project. efflux-deficient yeast background strain, growth absorbance A615, 16 h. inhibition, % at 10 µM. hit rate 5% among 98,000
PostGolgi yeast = phenotypic screen on post-Golgi transport, primary screen; hit rate 0.9% among 98,000; post-Golgi transport phenotypic cell assay; inhibition, % at 10 µM;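 note: yeast cells grown in 1536-well plates; yeast grown about 18 h at 30C before absorbance read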
Ecoli tolC = growth inhibitors of E. coli tolC mutant, primary screen, strain BW25113 ΔtolC::kan, 384-well; OD615; growth inhibition, % at 10 µM (by protocol); hit rate 2.2% among 65,000;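 active = growth inhibition at or above a cutoff equal to the mean over every tested compound plus 3 SD, cut at about 60% in these data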;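 note: growth measured after 20 h incubation at 37 °C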
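Test system: E. coli BW25113 ΔtolC::kan bacteria | Medium: Kanamycin-containing LB broth (50 µg/mL) | Dosing: One dose of 10 µM final | Times: 20 h incubation with compound, 37 °C | Detection: Optical density read at 615 nm | Read-out basis: Percent growth inhibition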
Ecoli WT expand = growth inhibitors of wild-type E. coli, primary screen, strain BW25113, expanded library, OD600; OD600 absorbance; growth inhibition, % at 100 µM; hit rate 0.15% among 98,000;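 active = growth inhibition above about 50% at one test dose, limit read from the data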;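 note: growth measured after 20 h incubation at 37 °C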
Cav32 inh = Cav3.2 calcium influx blockers – cell-based, Fluo-4 calcium fluorescence, FDSS, MLSMR library, primary screen | Voltage-dependent T-type calcium channel subunit alpha-1H (Homo sapiens), O95180 | Cav3.2-expressing cells; active compounds read low | B-score at 10 µM | hit rate 4% among 100,000 | AID 449739, 2010;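 active = single-dose well whose peak fluorescence ratio is a statistical outlier from its plate by either plate-standardised score or position-corrected B-score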
Target sequence (O95180 whole entry, looked up): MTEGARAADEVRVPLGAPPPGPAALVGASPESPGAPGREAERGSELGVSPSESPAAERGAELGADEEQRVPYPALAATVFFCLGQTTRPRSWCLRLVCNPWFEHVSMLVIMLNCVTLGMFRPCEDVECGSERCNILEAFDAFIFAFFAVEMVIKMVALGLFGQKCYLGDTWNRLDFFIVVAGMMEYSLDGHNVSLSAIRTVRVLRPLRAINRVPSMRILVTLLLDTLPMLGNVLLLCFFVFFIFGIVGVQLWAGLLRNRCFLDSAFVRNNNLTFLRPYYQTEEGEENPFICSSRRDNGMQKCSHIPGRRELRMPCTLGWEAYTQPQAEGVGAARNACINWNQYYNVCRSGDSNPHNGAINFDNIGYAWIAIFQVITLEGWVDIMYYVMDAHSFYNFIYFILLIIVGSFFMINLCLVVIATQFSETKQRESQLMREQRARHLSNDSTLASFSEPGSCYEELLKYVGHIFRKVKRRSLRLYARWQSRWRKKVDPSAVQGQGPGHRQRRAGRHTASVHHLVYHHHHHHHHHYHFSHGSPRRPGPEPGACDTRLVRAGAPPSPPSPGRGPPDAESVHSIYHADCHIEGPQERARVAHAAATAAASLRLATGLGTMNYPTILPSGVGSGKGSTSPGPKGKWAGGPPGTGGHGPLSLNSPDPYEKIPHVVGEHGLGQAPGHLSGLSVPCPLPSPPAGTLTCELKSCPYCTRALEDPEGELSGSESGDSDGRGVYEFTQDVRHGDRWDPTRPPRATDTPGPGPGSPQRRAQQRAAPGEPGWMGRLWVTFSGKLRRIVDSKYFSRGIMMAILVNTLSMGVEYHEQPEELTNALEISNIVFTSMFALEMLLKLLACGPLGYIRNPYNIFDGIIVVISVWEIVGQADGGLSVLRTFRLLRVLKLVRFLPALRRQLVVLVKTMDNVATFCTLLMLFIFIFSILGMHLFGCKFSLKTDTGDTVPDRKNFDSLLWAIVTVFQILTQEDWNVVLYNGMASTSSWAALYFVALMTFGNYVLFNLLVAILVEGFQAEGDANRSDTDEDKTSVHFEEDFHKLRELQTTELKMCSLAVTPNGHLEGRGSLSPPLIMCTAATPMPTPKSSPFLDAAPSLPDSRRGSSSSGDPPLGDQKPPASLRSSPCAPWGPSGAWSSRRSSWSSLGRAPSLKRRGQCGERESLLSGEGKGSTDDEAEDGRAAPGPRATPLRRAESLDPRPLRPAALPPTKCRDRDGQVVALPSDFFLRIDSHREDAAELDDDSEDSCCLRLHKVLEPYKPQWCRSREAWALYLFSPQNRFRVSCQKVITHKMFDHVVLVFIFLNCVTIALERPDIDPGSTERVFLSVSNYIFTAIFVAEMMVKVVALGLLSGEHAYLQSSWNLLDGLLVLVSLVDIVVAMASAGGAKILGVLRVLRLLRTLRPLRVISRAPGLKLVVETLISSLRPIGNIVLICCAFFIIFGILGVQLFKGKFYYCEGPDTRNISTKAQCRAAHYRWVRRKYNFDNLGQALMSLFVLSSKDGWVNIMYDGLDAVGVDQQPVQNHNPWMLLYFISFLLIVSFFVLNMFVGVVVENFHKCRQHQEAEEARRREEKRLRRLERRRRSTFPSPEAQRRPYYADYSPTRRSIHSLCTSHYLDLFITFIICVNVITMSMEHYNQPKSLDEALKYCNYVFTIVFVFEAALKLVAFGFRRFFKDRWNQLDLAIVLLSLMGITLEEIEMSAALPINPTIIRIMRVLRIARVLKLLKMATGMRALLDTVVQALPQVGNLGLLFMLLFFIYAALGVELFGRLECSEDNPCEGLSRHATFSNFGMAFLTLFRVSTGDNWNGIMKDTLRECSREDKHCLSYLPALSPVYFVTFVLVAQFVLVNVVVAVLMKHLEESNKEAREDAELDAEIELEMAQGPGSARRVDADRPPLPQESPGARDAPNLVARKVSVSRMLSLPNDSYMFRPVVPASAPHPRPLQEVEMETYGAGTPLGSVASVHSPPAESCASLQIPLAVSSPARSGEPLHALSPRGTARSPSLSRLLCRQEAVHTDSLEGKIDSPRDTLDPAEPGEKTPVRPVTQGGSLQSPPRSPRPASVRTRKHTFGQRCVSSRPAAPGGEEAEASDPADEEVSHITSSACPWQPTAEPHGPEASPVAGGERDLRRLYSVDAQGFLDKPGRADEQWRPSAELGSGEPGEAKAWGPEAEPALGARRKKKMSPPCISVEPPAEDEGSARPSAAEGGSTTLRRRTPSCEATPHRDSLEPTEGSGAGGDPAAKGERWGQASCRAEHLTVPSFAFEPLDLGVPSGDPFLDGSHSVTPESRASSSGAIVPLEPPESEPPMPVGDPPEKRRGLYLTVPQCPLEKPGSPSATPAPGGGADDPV
* marks the source's active call; other numbers are inactive results; · = no result shown. Cut-off read from the data, not from the text of the source, unless noted: active = inhibition above about 30%; inactive = the rest.

SMILES | PostGolgi ctrl | PostGolgi yeast | Ecoli tolC | Ecoli WT expand | Cav32 inh
COC(=O)c1ccc(C(=O)OC)c(NC(=O)CCC(=O)O)c1 | 8.9 | 6.5 | -1.3 | 1.0 | 0.336
O=C(Cc1ccc(Br)cc1)NC1CCCCC1 | 5.9 | 6.7 | · | -6.0 | 0.922
CCOC(=O)c1ccccc1NC(=O)CN(c1ccccc1)S(=O)(=O)N(C)C | 24.8 | -0.2 | 49.7 | -10.0 | -3.33
S=C(c1ccc(-c2ccc(Cl)c(Cl)c2)o1)N1CCOCC1 | 17.4 | -6.7 | 64.6* | -5.0 | -1.89
COc1cccc(-c2nc(CS(=O)CC(=O)NCc3ccccc3)c(C)o2)c1 (stereo not drawn) | 5.1 | 7.9 | 8.4 | -12.0 | -0.149
O=C(NS(=O)(=O)c1ccc2c(c1)OCCO2)c1ccccc1 | 26.9 | -2.8 | 4.2 | 2.0 | 0.026
COc1ccccc1NS(=O)(=O)c1cccc(C(=O)OCC(=O)Nc2cc(C)on2)c1 | 27.6 | -2.4 | · | 0.0 | -4.75*
CCOC(=O)N1CCN(c2cc3[nH]c(=S)[nH]c3cc2F)CC1 | -8.6 | 9.7 | -9.6 | 1.0 | -1.6
O=C(CSc1nc2ccccc2[nH]1)NCCCn1ccnc1 | 2.7 | 5.6 | -18.1 | 3.0 | 0.154
O=C(c1ccccc1Nc1ccc(SC(F)F)cc1)N1CCCCCC1 | 25.4 | 4.3 | · | -9.0 | -6.83*
N#C/C(=N\Nc1ccc(Cl)cc1)C(=O)c1ccccc1 | 79.1* | 7.3 | · | -2.0 | -5.55*
O=C(Nc1ccc(Cl)c(Cl)c1)N1CCSC1c1ccco1 (stereo not drawn) | 7.2 | -6.9 | 100.0* | 18.0 | -7.68*
COc1ccc(-c2nc3c(n2O)CCCC3=O)cc1OC | -0.8 | -6.4 | 1.8 | 6.0 | 0.403
CC(C)(C)OC(=O)N1CCC[C@H]1c1nnc(SCc2ccc(Cl)cc2Cl)o1 | 14.7 | 17.8 | 88.7* | 9.0 | -5.78*
O=C(CN1CCCN(S(=O)(=O)c2ccc(Br)s2)CC1)Nc1ccc(Cl)cc1 | 64.9* | 14.3 | · | -9.0 | -2.82
Fc1cccc(Cl)c1Cn1nnc(-c2ccc3c(c2)OCO3)n1 | 9.5 | -1.2 | 62.8* | -8.0 | -3.03
CC(C)Nc1nc(NC(C)C)nc(N(C#N)CCOc2ccc(Cl)cc2Cl)n1 | · | · | · | · | -5.03*
N#C/C(=C\c1ccc(Sc2nc3ccccc3[nH]2)o1)c1ccccc1 | 54.1* | -9.3 | · | -17.0 | -3.03
CN(C)c1ccnc(SCc2ccccc2Cl)c1C#N | 16.7 | 6.0 | 39.3 | -10.0 | 0.562
Cc1cc(C(=O)CSc2nnc(-c3ccc(Cl)cc3)n2C)c(C)n1CC1CCCO1 (stereo not drawn) | 6.1 | 3.5 | · | -6.0 | 1.57
CCOC(=O)C1=C(CSc2nccn2C)NC(=O)NC1c1ccc2c(c1)OCO2 (stereo not drawn) | 9.2 | 0.3 | 2.7 | 6.0 | 0.0344
O=C(NC(=S)NNC(=O)c1ccccc1[N+](=O)[O-])c1ccccc1 | · | · | · | · | -8.42*
CCOC(=O)Cc1c(C)nc2c(-c3cccc(Br)c3)c[nH]n2c1=O | 22.9 | 10.5 | 100.0* | 12.0 | -5.84*
COc1ccc([C@@]2(O)c3c(ccc(CC=C(C)C)c3O)NC(=O)[C@@H]2OC)cc1 | · | · | · | · | -2.5
COc1ccc(OC)c(C(c2nnnn2Cc2ccccc2)N2CCN(C)CC2)c1 (stereo not drawn) | 36.5* | 6.0 | -14.7 | -5.0 | 0.0559
SMILES | PostGolgi ctrl | PostGolgi yeast | Ecoli tolC | Ecoli WT expand | Cav32 inh
Cc1nc(NC(=O)c2ccccc2)sc1-c1csc(Nc2ccc(F)cc2)n1 | -3.2 | 32.6* | · | -16.0 | 0.718
NC(=O)CSc1nnc(Cc2csc(Nc3ccc(F)cc3)n2)n1Cc1ccccc1 | · | · | · | · | -0.357
COc1ccc(OCCCn2c(=O)oc3ccccc32)cc1 | · | · | · | · | -0.433
COc1cccc(C(=O)OCCN2CCCCC2)c1 | · | · | · | · | -9.39*
COc1ccc(C)cc1S(=O)(=O)N(CC(=O)NCc1ccc(Cl)cc1)Cc1ccccc1 | 13.0 | -10.5 | · | -19.0 | -3.31
Cc1ccc(NC(=O)CCSCCC(=O)Nc2ccc(C)c(C)c2)cc1C | -3.6 | -6.9 | · | -3.0 | -6.78*
O=C1NCCN1Cc1ccccc1F | 3.9 | -2.3 | -4.9 | 5.0 | -0.469
CCSC1=C(C#N)C(c2ccc(Cl)cc2)C2=C(CCCC2=O)N1 (stereo not drawn) | 5.0 | -5.4 | 96.3* | -12.0 | -0.568
Cc1cc(C)n2ncc(C(=O)NCc3cccnc3)c2n1 | 4.4 | 1.1 | -7.9 | -5.0 | 0.642
COCCNc1nc(SCc2ccccc2)nc2sc3c(c12)CCC3 | 14.9 | 1.4 | · | -14.0 | -4.45*
CC(O)c1c(OCc2ccccc2)ncnc1OCc1ccccc1 (stereo not drawn) | 19.5 | 3.5 | 66.4* | 5.0 | -5.11*
O=C(c1cc2c(s1)-c1ccccc1OC2)N1CCN(c2ccccc2)CC1 | 55.5* | -10.4 | · | -9.0 | 0.203
CC(=O)c1ccc(OCC(O)Cn2nnc3ccccc32)cc1 (stereo not drawn) | 15.0 | 5.4 | 8.3 | 8.0 | 0.88
Cc1cccc(NS(=O)(=O)c2ccc(C)c(C(=O)OCC(=O)Nc3cc(C)on3)c2)c1 | 2.6 | -2.2 | 7.9 | 0.0 | -4.06
COc1c(F)c(F)c(C(=O)Nc2ccc(N3CCN(Cc4ccccc4)CC3)cc2)c(F)c1F | 4.6 | -1.5 | · | -2.0 | -4.17
COc1cccc(C(=O)N(Cc2nc(-c3ccc(C)cc3)no2)C(C)C)c1 | 15.1 | 1.0 | 10.4 | 2.0 | -0.128
CC(=O)c1cccc(NC(=O)NC(C)c2ccncc2)c1 (stereo not drawn) | -3.4 | 4.5 | -16.0 | -4.0 | -0.022
COC(=O)c1ccc(NC(=O)CN2CCN(c3ccccc3C)CC2)cc1 | · | · | · | · | -2.02
CC(C)CC(c1nnnn1CC1CCCO1)N1CCN(c2nc3ccccc3s2)CC1 (stereo not drawn) | 12.7 | -8.4 | 8.9 | -9.0 | ·
O=C(COC(=O)c1cc(-c2ccc(Cl)s2)nc2ccccc12)NCc1ccco1 | 32.7* | -9.3 | · | -19.0 | 0.522
COc1ccc(-n2c(Cc3cccn3C)nnc2SCC(=O)NCc2ccc(F)cc2)cc1 | 11.9 | 2.4 | 9.4 | 2.0 | -7.11*
O=C(c1ccc2c(c1)OCO2)N(c1ccc(Cl)cc1)C1C=CS(=O)(=O)C1 (stereo not drawn) | 6.8 | 2.4 | -2.3 | 0.0 | -1.85
CCn1c(=S)sc2nc(C)sc21 | · | · | -0.8 | · | ·
CC(C)CC(c1nnnn1C(C)C)N1CCN(c2cccc(Cl)c2)CC1 (stereo not drawn) | 72.7* | 3.8 | 44.5 | -5.0 | -3.51*
Cc1ccccc1Cc1c(C)nc2c(C(=O)NCc3ccc4c(c3)OCO4)cnn2c1C | 20.0 | -2.2 | · | -7.0 | -0.194
SMILES | PostGolgi ctrl | PostGolgi yeast | Ecoli tolC | Ecoli WT expand | Cav32 inh
O=C(/C=C/c1ccc(Cl)cc1)N1CCN(c2ccc(Cl)cc2[N+](=O)[O-])CC1 | 92.5* | -14.1 | · | -22.0 | -7.47*
COc1ccc(-c2cc(-c3cc(OC)ccc3O)[nH]n2)cc1 | 27.5 | -2.4 | · | 22.0 | -4.54*
CCOC(=O)C1=C(C)N(CC(C)C)C(=O)/C1=C\c1ccc(OCC(=O)Nc2ccccc2)cc1 | -5.6 | 3.4 | · | -6.0 | -5.51*
CC(C)OC(=O)NCCOC(=O)Nc1ccc(Cl)c(Cl)c1 | · | · | · | · | -6.96*
Cc1ccc(C2Nc3ccccc3C(=O)N2Cc2ccco2)cc1 (stereo not drawn) | 1.0 | 6.3 | 22.0 | 8.0 | -1.98
COc1ccccc1CN1C(=O)CN(C2CCCCCC2)C(=O)C1c1ccc(F)cc1 (stereo not drawn) | 48.5* | -0.6 | · | -12.0 | -3.4
CO/N=C(/CNC(=O)c1ccc(Cl)cc1Cl)c1ccc(Cl)cc1 | 17.5 | 2.1 | · | -7.0 | ·
O=C(CSc1nnc(-c2cccnc2)n1-c1ccccc1)NCc1ccc2c(c1)OCO2 | 16.6 | 2.5 | -7.1 | -9.0 | -0.183
